Assays:
Type in all cases: functional
[1] = system: SR; test: Cytotoxicity against human SR cells assessed as growth inhibition at 10 uM after 48 hrs by sulphorhodamine B assay; settings: read-out: GI
Outline: (§1)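 NCI-60 one-dose screen per the NCI Drug Evaluation Branch protocol. Cells given a single 10 µM concentration with 48 h continuous exposure. Growth estimated by sulphorhodamine B protein assay. Result expressed as percentage growth inhibition relative to untreated growth.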

[2] = system: UACC-62; test: Cytotoxicity against human UACC62 cells assessed as growth inhibition at 10 uM after 48 hrs by sulphorhodamine B assay; settings: UACC-62, 48 h, read-out: GI; outline: as §1
[3] = system: NCI/ADR-RES; test: Cytotoxicity against human NCI/ADR-RES cells assessed as growth inhibition at 10 uM after 48 hrs by sulphorhodamine B assay; settings: read-out: GI; outline: as §1
[4] = system: A549; test: Cytotoxicity against human A549 cells assessed as growth inhibition at 10 uM after 48 hrs by sulphorhodamine B assay; settings: A549, 48 h, read-out: GI; outline: as §1
[5] = system: SK-MEL-5; test: Cytotoxicity against human SK-MEL-5 cells assessed as growth inhibition at 10 uM after 48 hrs by sulphorhodamine B assay; settings: SK-MEL-5, 48 h, read-out: GI; outline: as §1
[6] = system: HT-29; test: Cytotoxicity against human HT-29 cells assessed as growth inhibition at 10 uM after 48 hrs by sulphorhodamine B assay; settings: HT-29, 48 h, read-out: GI; outline: as §1
[7] = system: OVCAR-5; test: Cytotoxicity against human OVCAR5 cells assessed as growth inhibition at 10 uM after 48 hrs by sulphorhodamine B assay; settings: OVCAR-5, 48 h, read-out: GI; outline: as §1
[8] = system: ACHN; test: Cytotoxicity against human ACHN cells assessed as growth inhibition at 10 uM after 48 hrs by sulphorhodamine B assay; settings: read-out: GI; outline: as §1
[9] = system: HCT-116; test: Cytotoxicity against human HCT116 cells assessed as growth inhibition at 10 uM after 48 hrs by sulphorhodamine B assay; settings: HCT-116, 48 h, read-out: GI; outline: as §1
[10] = system: UO-31; test: Cytotoxicity against human UO31 cells assessed as growth inhibition at 10 uM after 48 hrs by sulphorhodamine B assay; settings: UO-31, 48 h, read-out: GI; outline: as §1
[11] = system: IGROV-1; test: Cytotoxicity against human IGROV1 cells assessed as growth inhibition at 10 uM after 48 hrs by sulphorhodamine B assay; settings: IGROV-1, 48 h, read-out: GI; outline: as §1
[12] = system: K562; test: Cytotoxicity against human K562 cells assessed as growth inhibition at 10 uM after 48 hrs by sulphorhodamine B assay; settings: K562, 48 h, read-out: GI; outline: as §1
[13] = system: RXF 393; test: Cytotoxicity against human RXF393 cells assessed as growth inhibition at 10 uM after 48 hrs by sulphorhodamine B assay; settings: RXF 393, 48 h, read-out: GI; outline: as §1
[14] = system: DU-145; test: Cytotoxicity against human DU145 cells assessed as growth inhibition at 10 uM after 48 hrs by sulphorhodamine B assay; settings: DU-145, 48 h, read-out: GI; outline: as §1
[15] = system: MCF7; test: Cytotoxicity against human MCF7 cells assessed as growth inhibition at 10 uM after 48 hrs by sulphorhodamine B assay; settings: MCF7, 48 h, read-out: GI; outline: as §1
[16] = system: CCRF-CEM; test: Cytotoxicity against human CCRF-CEM cells assessed as growth inhibition at 10 uM after 48 hrs by sulphorhodamine B assay; settings: read-out: GI; outline: as §1
[17] = system: MDA-MB-468; test: Cytotoxicity against human MDA-MB-468 cells assessed as growth inhibition at 10 uM after 48 hrs by sulphorhodamine B assay; settings: MDA-MB-468, 48 h, read-out: GI; outline: as §1
[18] = system: MOLT-4; test: Cytotoxicity against human MOLT4 cells assessed as growth inhibition at 10 uM after 48 hrs by sulphorhodamine B assay; settings: MOLT-4, 48 h, read-out: GI; outline: as §1
[19] = system: NCI-H23; test: Cytotoxicity against human NCI-H23 cells assessed as growth inhibition at 10 uM after 48 hrs by sulphorhodamine B assay; settings: NCI-H23, 48 h, read-out: GI; outline: as §1
[20] = system: SF-268; test: Cytotoxicity against human SF268 cells assessed as growth inhibition at 10 uM after 48 hrs by sulphorhodamine B assay; settings: SF-268, 48 h, read-out: GI; outline: as §1
[21] = system: OVCAR-4; test: Cytotoxicity against human OVCAR4 cells assessed as growth inhibition at 10 uM after 48 hrs by sulphorhodamine B assay; settings: OVCAR-4, 48 h, read-out: GI; outline: as §1
[22] = system: RPMI-8226; test: Cytotoxicity against human RPMI8226 cells assessed as growth inhibition at 10 uM after 48 hrs by sulphorhodamine B assay; settings: RPMI-8226, 48 h, read-out: GI; outline: as §1
[23] = system: SNB-19; test: Cytotoxicity against human SNB19 cells assessed as growth inhibition at 10 uM after 48 hrs by sulphorhodamine B assay; settings: SNB-19, 48 h, read-out: GI; outline: as §1
[24] = system: SK-MEL-2; test: Cytotoxicity against human SK-MEL-2 cells assessed as growth inhibition at 10 uM after 48 hrs by sulphorhodamine B assay; settings: SK-MEL-2, 48 h, read-out: GI; outline: as §1
[25] = system: M14; test: Cytotoxicity against human M14 cells assessed as growth inhibition at 10 uM after 48 hrs by sulphorhodamine B assay; settings: M14, 48 h, read-out: GI; outline: as §1
[26] = system: SNB-75; test: Cytotoxicity against human SNB75 cells assessed as growth inhibition at 10 uM after 48 hrs by sulphorhodamine B assay; settings: SNB-75, 48 h, read-out: GI; outline: as §1
[27] = Cytotoxicity against human EKVX cells assessed as growth inhibition at 10 uM after 48 hrs by sulphorhodamine B assay; settings: read-out: GI; outline: as §1
[28] = system: HL-60(TB); test: Cytotoxicity against human HL-60(TB) cells assessed as growth inhibition at 10 uM after 48 hrs by sulphorhodamine B assay; settings: HL-60, 48 h, read-out: GI
Outline: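 NCI-60 one-dose primary screen run to the Drug Evaluation Branch protocol. Cells are exposed to a single 10 µM concentration for 48 h continuously, and growth is read by SRB protein assay. Data are reported as percent growth of treated cells, expressed as % growth inhibition.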

[29] = system: SF-295; test: Cytotoxicity against human SF295 cells assessed as growth inhibition at 10 uM after 48 hrs by sulphorhodamine B assay; settings: SF-295, 48 h, read-out: GI; outline: as §1
[30] = system: NCI-H522; test: Cytotoxicity against human NCI-H522 cells assessed as growth inhibition at 10 uM after 48 hrs by sulphorhodamine B assay; settings: NCI-H522, 48 h, read-out: GI; outline: as §1
[31] = system: CAKI-1; test: Cytotoxicity against human Caki1 cells assessed as growth inhibition at 10 uM after 48 hrs by sulphorhodamine B assay; settings: CAKI-1, 48 h, read-out: GI; outline: as §1
[32] = system: SK-OV-3; test: Cytotoxicity against human SKOV3 cells assessed as growth inhibition at 10 uM after 48 hrs by sulphorhodamine B assay; settings: SK-OV-3, 48 h, read-out: GI; outline: as §1
[33] = system: HOP-92; test: Cytotoxicity against human HOP92 cells assessed as growth inhibition at 10 uM after 48 hrs by sulphorhodamine B assay; settings: HOP-92, 48 h, read-out: GI; outline: as §1
[34] = system: HCT-15; test: Cytotoxicity against human HCT15 cells assessed as growth inhibition at 10 uM after 48 hrs by sulphorhodamine B assay; settings: HCT-15, 48 h, read-out: GI; outline: as §1
[35] = system: MDA-MB-435; test: Cytotoxicity against human MDA-MB-435 cells assessed as growth inhibition at 10 uM after 48 hrs by sulphorhodamine B assay; settings: MDA-MB-435, 48 h, read-out: GI; outline: as §1
[36] = system: U-251; test: Cytotoxicity against human U251 cells assessed as growth inhibition at 10 uM after 48 hrs by sulphorhodamine B assay; settings: U-251, 48 h, read-out: GI; outline: as §1
[37] = system: LOX IMVI; test: Cytotoxicity against human LOXIMVI cells assessed as growth inhibition at 10 uM after 48 hrs by sulphorhodamine B assay; settings: read-out: GI; outline: as §1
[38] = system: Hs-578T; test: Cytotoxicity against human Hs578T cells assessed as growth inhibition at 10 uM after 48 hrs by sulphorhodamine B assay; settings: read-out: GI; outline: as §1
[39] = system: PC-3; test: Cytotoxicity against human PC3 cells assessed as growth inhibition at 10 uM after 48 hrs by sulphorhodamine B assay; settings: PC-3, 48 h, read-out: GI; outline: as §1
[40] = system: A498; test: Cytotoxicity against human A498 cells assessed as growth inhibition at 10 uM after 48 hrs by sulphorhodamine B assay; settings: A498, 48 h, read-out: GI; outline: as §1
[41] = system: T47D; test: Cytotoxicity against human T47D cells assessed as growth inhibition at 10 uM after 48 hrs by sulphorhodamine B assay; settings: read-out: GI; outline: as §1

SMILES: CC1CCCc2c1nc(NC(=S)NC(=O)c1ccccc1)c(C#N)c2-c1ccc(Cl)cc1 (configuration not stated)
- inhibition of growth at 10 µM [1]: < 10%
- inhibition of growth at 10 µM [2]: 25.3%
- inhibition of growth at 10 µM [3]: < 10%
- inhibition of growth at 10 µM [4]: 16%
- inhibition of growth at 10 µM [5]: 17.7%
- inhibition of growth at 10 µM [6]: < 10%
- inhibition of growth at 10 µM [7]: < 10%
- inhibition of growth at 10 µM [8]: 14%
- inhibition of growth at 10 µM [9]: 20%
- inhibition of growth at 10 µM [10]: 33.2%
- inhibition of growth at 10 µM [11]: 32%
- inhibition of growth at 10 µM [12]: 36.3%
- inhibition of growth at 10 µM [13]: < 10%
- inhibition of growth at 10 µM [14]: < 10%
- inhibition of growth at 10 µM [15]: 12.1%
- inhibition of growth at 10 µM [16]: 27.6%
- inhibition of growth at 10 µM [17]: 14.5%
- inhibition of growth at 10 µM [18]: 31%
- inhibition of growth at 10 µM [19]: 10%
- inhibition of growth at 10 µM [20]: < 10%
- inhibition of growth at 10 µM [21]: 21.4%
- inhibition of growth at 10 µM [22]: 55%
- inhibition of growth at 10 µM [23]: 14.1%
- inhibition of growth at 10 µM [24]: 10.3%
- inhibition of growth at 10 µM [25]: < 10%
- inhibition of growth at 10 µM [26]: 15.7%
- inhibition of growth at 10 µM [27]: 16.7%
- inhibition of growth at 10 µM [28]: 30%
- inhibition of growth at 10 µM [29]: 17.2%
- inhibition of growth at 10 µM [30]: 27.5%
- inhibition of growth at 10 µM [31]: 22.5%
- inhibition of growth at 10 µM [32]: 20%
- inhibition of growth at 10 µM [33]: 38.2%
- inhibition of growth at 10 µM [34]: 11.6%
- inhibition of growth at 10 µM [35]: < 10%
- inhibition of growth at 10 µM [36]: 20%
- inhibition of growth at 10 µM [37]: 11.1%
- inhibition of growth at 10 µM [38]: 13.8%
- inhibition of growth at 10 µM [39]: 20.3%
- inhibition of growth at 10 µM [40]: 39%
- inhibition of growth at 10 µM [41]: 38.8%

SMILES: COc1ccc(-c2c3c(nc4ncn5ncnc5c24)C(C)CCC3)cc1 (configuration not stated)
- inhibition of growth at 10 µM [1]: 17.8%
- inhibition of growth at 10 µM [2]: 18.3%
- inhibition of growth at 10 µM [3]: < 10%
- inhibition of growth at 10 µM [4]: < 10%
- inhibition of growth at 10 µM [5]: < 10%
- inhibition of growth at 10 µM [6]: < 10%
- inhibition of growth at 10 µM [7]: < 10%
- inhibition of growth at 10 µM [8]: < 10%
- inhibition of growth at 10 µM [9]: < 10%
- inhibition of growth at 10 µM [10]: < 10%
- inhibition of growth at 10 µM [11]: 10.6%
- inhibition of growth at 10 µM [12]: < 10%
- inhibition of growth at 10 µM [13]: < 10%
- inhibition of growth at 10 µM [14]: < 10%
- inhibition of growth at 10 µM [15]: < 10%
- inhibition of growth at 10 µM [16]: < 10%
- inhibition of growth at 10 µM [17]: < 10%
- inhibition of growth at 10 µM [18]: 19%
- inhibition of growth at 10 µM [19]: < 10%
- inhibition of growth at 10 µM [20]: < 10%
- inhibition of growth at 10 µM [21]: < 10%
- inhibition of growth at 10 µM [22]: 31%
- inhibition of growth at 10 µM [23]: < 10%
- inhibition of growth at 10 µM [24]: < 10%
- inhibition of growth at 10 µM [25]: < 10%
- inhibition of growth at 10 µM [26]: < 10%
- inhibition of growth at 10 µM [27]: < 10%
- inhibition of growth at 10 µM [28]: < 10%
- inhibition of growth at 10 µM [29]: < 10%
- inhibition of growth at 10 µM [30]: < 10%
- inhibition of growth at 10 µM [31]: < 10%
- inhibition of growth at 10 µM [32]: < 10%
- inhibition of growth at 10 µM [33]: < 10%
- inhibition of growth at 10 µM [34]: < 10%
- inhibition of growth at 10 µM [35]: < 10%
- inhibition of growth at 10 µM [36]: < 10%
- inhibition of growth at 10 µM [37]: 15%
- inhibition of growth at 10 µM [38]: < 10%
- inhibition of growth at 10 µM [39]: 13%
- inhibition of growth at 10 µM [40]: 13.5%
- inhibition of growth at 10 µM [41]: < 10%
